Bioassay records (PubChem)
esBAF inh: inhibitors of esBAF chromatin remodeling in mouse ES cells; Bmi1-luciferase knock-in reporter, 24 h; 100% = twice the neutral-well signal; reporter increase, % at 12.5 µM; 350,000 compounds, 2% hits; in the data active = activation above about 40%; inconclusive = no clear call, values can overlap the other calls;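 also: a rise in the Bmi1 reporter signal indicates esBAF inhibition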
Xi reactivation: reactivates the inactive X chromosome in mouse fibroblasts | activation, % at 7.58 µM | AID 743238 | XiGFP mouse fibroblasts, % GFP-positive cells imaging, 3 d; cells co-treated with 5-aza-dC sensitizer; scaled so ellipticine positive control = 100% | 360,000 compounds, 0.055% hits;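 active = mean normalized replicate activation at least 10% and every replicate at or above 10%; inconclusive = only one of the two criteria met; inactive = mean below 10% and not all replicates reach 10%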
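Material: XiGFP fibroblasts, SV40-immortalized. Buffer or medium: DMEM plus 5-aza-dC sensitizer. Compound: single concentration per compound, delivered by pin transfer. Times: 3 days compound exposure. Controls: ellipticine 6 µM.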
MITF act: MITF TRPM1 promoter activation in melanoma cells | SK-MEL-5 TRPM1-promoter luciferase, 24 h; % of positive control, neutral wells = 0 | activation, % at 12.5 µM | 300,000 compounds, 0.75% hits | AID 588334;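 active = mean activation of at least 80% with every replicate also reaching 80%; inconclusive = mean reaches 80% but some replicate falls short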
NSD2 inh: NSD2 (human) methyltransferase inhibition. 310,000 compounds, 0.54% hits. inhibition, % at 12.5 µM. NSD2 peptide methylation, AlphaScreen, 120 min; in the data active = inhibition above about 50%
Wnt act: activators of Wnt/beta-catenin signaling | Wnt/beta-catenin reporter cell assay, activator, plate reader | activation, % at 9.35 µM | 300,000 compounds, 1.2% hits; in the data active = activation above about 30%, passing the limit was not always enough; inconclusive = no clear call, values can overlap the other calls
Casp6 inh: caspase-6 (human) enzyme inhibition | P55212 | purified caspase-6, Z-VEID-R110 cleavage fluorescence | inhibition, % at 12.5 µM | 350,000 compounds, 0.53% hits | AID 686996;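 active = mean inhibition across replicates at least about 35%, with every replicate also reaching that limit, limit read from the data; inconclusive = only one of the two criteria met; inactive = neither criterion met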
Target sequence (P55212 24-179 limits assumed): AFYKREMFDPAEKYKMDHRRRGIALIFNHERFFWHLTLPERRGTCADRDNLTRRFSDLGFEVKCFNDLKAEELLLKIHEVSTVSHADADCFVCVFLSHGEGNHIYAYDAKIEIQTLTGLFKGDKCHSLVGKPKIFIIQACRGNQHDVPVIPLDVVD
Target sequence (P55212 194-293 limits assumed): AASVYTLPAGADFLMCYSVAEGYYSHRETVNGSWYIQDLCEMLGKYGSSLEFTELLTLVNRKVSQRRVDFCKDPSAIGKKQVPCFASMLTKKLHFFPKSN
Large screens that a line does not name were inactive. Shown are actives, neighbours in structure and some others; about 3% of the full set was active somewhere.

Cc1cc(C(=O)COC(=O)c2cc(Cl)ccc2N)c(C)n1Cc1ccco1	MITF act 106 (no result: esBAF inh)
Cc1ccc2nc(N(CCCN(C)C)C(=O)c3ccc4ncsc4c3)sc2c1	esBAF inh 51.7
C[C@H](CO)N1C[C@H](C)[C@@H](CN(C)C)Oc2ncc(C#CC3CCCCC3)cc2C1=O	none (no result: MITF act, NSD2 inh, Wnt act, Casp6 inh)
COC(=O)c1c(NC(=O)c2ccc(C)cc2)csc1C	Xi reactivation inconclusive, Wnt act 36 (no result: esBAF inh, MITF act)
N#Cc1nc(COc2cccc(Cl)c2)oc1NCc1ccco1	esBAF inh 51 (no result: NSD2 inh)
Cc1ccc(C(=O)c2coc3ccc(O)c(Cl)c23)cc1	esBAF inh 68, Wnt act 67 (no result: Xi reactivation, MITF act, NSD2 inh, Casp6 inh)
C#CCOc1ccc(CNC[C@H]2O[C@@H](n3ccc(N)nc3=O)[C@H](O)[C@@H]2O)cc1	Casp6 inh 39 (no result: MITF act, NSD2 inh)
CC(=O)[C@@H]1[C@@H]2C(=O)N(Cc3ccccc3)C(=O)[C@@H]2C2c3ccccc3C=CN21 (some centres not stated)	Casp6 inh 61 (no result: esBAF inh, Xi reactivation, NSD2 inh)
COCC(=O)Nc1ccc2c(c1)C(=O)N(C)C[C@@H](OC)[C@@H](C)CN(Cc1ccccc1OC)[C@H](C)CO2	none (no result: MITF act, NSD2 inh, Wnt act)
O=C(NCC(=O)N1CCCC1)c1ccccc1F	esBAF inh 48
COCC(=O)OCc1cc2cccc(C)c2[nH]c1=O	Wnt act 41.9 (no result: esBAF inh)
COc1ccc(S(=O)(=O)N2CCOCC2)cc1C(=O)NCc1ccccc1CN1CCCC1	none
O=C(O)CN1C(=O)/C(=C\c2ccccc2OCc2ccc(Cl)cc2Cl)SC1=S	Casp6 inh 52 (no result: MITF act)
Cn1c(SCc2ccccc2)nnc1-c1ccc2c(c1)OCO2	esBAF inh 52 (no result: Xi reactivation, Casp6 inh)
O=C(Nc1ccc(F)c(Cl)c1)c1ccc2c(=O)n3c(nc2c1)CCCCC3	Wnt act inconclusive (no result: Xi reactivation, MITF act, Casp6 inh)
COCCNC(=O)c1ccc2c3n(nc2c1)-c1ccccc1CO3	esBAF inh 53 (no result: NSD2 inh)
CN(CC(=O)Nc1ccccc1Cl)C(=O)c1cccc(-n2cccc2)c1	none
CN(C)/C=C/C(=O)/C=C/c1ccc(Cl)cc1Cl	MITF act 92, Wnt act inconclusive (no result: esBAF inh)
COc1ccc(CN2C[C@@H](C)[C@@H](OC)CN(C)C(=O)c3cc(NC(C)=O)ccc3OC[C@H]2C)cc1	none (no result: MITF act, NSD2 inh, Wnt act, Casp6 inh)
O=C(O)CN1C(=O)/C(=C\c2cccc(OCc3ccc(Cl)cc3Cl)c2)SC1=S	Casp6 inh 60 (no result: MITF act)
CCOC(=O)N1CCN(C(=O)CNC(=O)c2ccccc2F)CC1	none
COc1ccccc1-c1ccc([C@@H]2[C@@H](C#N)N(C(=O)C3CC3)[C@@H]2CO)cc1	none (no result: MITF act, NSD2 inh, Wnt act)
O=C(NCC1CC1)c1ccc2c3n(nc2c1)-c1ccc(Cl)cc1CO3	esBAF inh 44 (no result: NSD2 inh)
Cc1cc(=O)n2ccccc2c1C#N	none (no result: Xi reactivation, Wnt act, Casp6 inh)
CCOC(=O)c1c(C)[nH]c(C(=O)COC(=O)C2CC2)c1C	esBAF inh inconclusive, MITF act 85.6
Fc1cc(F)cc(NC(=S)N2CCC(c3ccccc3)C2)c1 (configuration not stated)	none (no result: esBAF inh)
COC(=O)c1ccc(CN2CC(=O)N3[C@H](CO)[C@H](c4ccc(-c5ccccc5)cc4)[C@@H]3C2)cc1	none (no result: esBAF inh, MITF act, NSD2 inh, Wnt act, Casp6 inh)
Cc1cc(/C=N/NC(=O)c2ccccc2F)c(C)n1-c1ccccc1	MITF act 97, Wnt act 52 (no result: esBAF inh, NSD2 inh)
C[C@H]1CCCCO[C@@H](CN(C)Cc2ccc(C(=O)O)cc2)[C@@H](C)CN([C@@H](C)CO)C(=O)c2cc(NS(=O)(=O)c3ccc(Cl)cc3)ccc2O1	none (no result: MITF act, NSD2 inh, Wnt act)
Cc1ccc(-c2nc3ccccc3[nH]2)cc1NC(=O)c1ccco1	none (no result: Xi reactivation, Casp6 inh)
CN(C)c1ccc(C2NC(=O)c3ccccc3N2)cc1 (configuration not stated)	Wnt act 31
O=C(C[C@@H]1CC[C@@H]2[C@H](COC[C@H](O)CN2Cc2ccccc2)O1)NCc1ccccc1Cl	none (no result: MITF act, NSD2 inh, Wnt act)
Cc1ccc(-c2nc3ccc(Cl)cn3c2Cc2cccc(F)c2)cc1	esBAF inh 50 (no result: MITF act, NSD2 inh)
Cc1cccc(C)c1NC(=O)CN(C)C(=O)c1ccc(COc2ccccc2)cc1	esBAF inh 43
COc1ccc(NC(=O)/C=C/c2cccc(Br)c2)cn1	esBAF inh 67
Cc1ccccc1OCc1nc2c3cnn(C)c3ncn2n1	esBAF inh 66 (no result: Xi reactivation, MITF act, Casp6 inh)
CCOc1ccc(C=NNc2ccc(S(=O)(=O)Nc3ccccc3C(=O)O)cc2[N+](=O)[O-])cc1	Wnt act 37
Cc1ccc(OC(=O)c2cccc(S(=O)(=O)N3CCCC3)c2)c(-n2nc3ccccc3n2)c1	MITF act 99, Wnt act 104 (no result: esBAF inh, Casp6 inh)
CC(C)(C)N1C(=O)c2ccc(C(=O)Nc3ccc(O)cc3)cc2C1=O	esBAF inh inconclusive, Wnt act 48 (no result: MITF act)
C[C@H](CO)N1C[C@H](C)[C@@H](CN(C)C(=O)Nc2ccc(F)cc2)Oc2c(NC(=O)c3cnccn3)cccc2C1=O	none (no result: MITF act, NSD2 inh, Wnt act)
Nc1ccc(N2CCOCC2)c2nonc12	Casp6 inh 83 (no result: NSD2 inh)
O=C1Cc2cc(S(=O)(=O)N3CCN(c4ccc(C(=O)O)cc4)CC3)ccc2N1	Casp6 inh 38.0 (no result: MITF act, NSD2 inh)
